Paper PMC7869845 (ACS catalysis, 2020)

How the values were obtained:
[1] = tested on: TamI S397A, T398A, V185A, P43A/V44A variants; type: biochemical, Streptomyces sp. 307-9; details: end-point assay, TirC to TirE conversion
TamI F92A [2] = experiment: End-point assay, TamI F92A; type: biochemical, Streptomyces sp. 307-9
How it was run: (§1)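 Site-directed mutants expressed in E. coli BL21(DE3). Reactions in phosphate buffer (50 mM NaH2PO4, pH 7.4, EDTA, dithioerythritol, 10% glycerol) held 500 μM tirandamycin substrate, 2 μM TamI, spinach ferredoxin, 2 μM ferredoxin-NADP+ reductase, and G6P/G6PDH NADPH regeneration. Incubated 3 h at 30 °C, extracted with CHCl3, then C18 reverse-phase HPLC with UV at 354 nm. Run in triplicate.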

TamI L399A/I400A [3] = experiment: End-point assay, TamI L399A/I400A; type: biochemical, Streptomyces sp. 307-9
How it was run: as §1

TamI F92A [4] = experiment: Spectrophotometric substrate binding assay, TamI F92A; set-up: species or system Streptomyces sp. 307-9
How it was run: (§2)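 Active P450 was quantified by CO-difference spectra (ε450-490 = 91 mM−1cm−1). Enzyme at 1 μM final in storage buffer was titrated aerobically at room temperature with tirandamycin C from DMSO stocks until saturated. Difference spectra were recorded at 365–429 nm, and peak-minus-trough ΔA was plotted against concentration. Kd came from quadratic tight-binding or hyperbolic fits, averaged over triplicate titrations.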

TamI L399A/I400A [5] = experiment: Spectrophotometric substrate binding assay, TamI L399A/I400A; set-up: species or system Streptomyces sp. 307-9
How it was run: as §2

TamI L101V/H102S = experiment: End-point assay, TamI L101V/H102S; type: biochemical, Streptomyces sp. 307-9; details: no change in product profile
How it was run: as §1

[6] = tested on: TamI double mutant (alanine substitutions at Leu295 and Thr299); experiment: End-point assay, TamI Leu295/Thr299 alanine double mutant; type: biochemical, Streptomyces sp. 307-9
How it was run: as §1

[7] = tested on: TamI-RhFRED fusion protein; details: first oxidation of 1, second oxidation of 3, final oxidation of 4; cited from earlier work

Row | Structure (SMILES) | product profile or abundance compared to wild type TamI [1] | catalytic activity (TamI F92A [2]) | catalytic activity (TamI L399A/I400A [3]) | spectral shift on substrate addition (TamI F92A [4]) | spectral shift on substrate addition (TamI L399A/I400A [5]) | TirC to TirE conversion (TamI L101V/H102S) | ability to convert substrate to 2 [6] | kcat [7]
1 | CC1=CC[C@H]2O[C@]1(C)O[C@H]([C@H](C)/C=C(C)/C=C/C(O)=C1/C(=O)CNC1=O)[C@H]2C [compound 1, tirandamycin C] | no evident changes in product profile or abundance | complete loss of catalytic activity | significantly reduced activity | no shift | no shift | significant decrease | wild type activity | 0.675 s⁻¹
2 | CC1=CC(=O)[C@H]2O[C@]1(C)O[C@H]([C@H](C)/C=C(C)/C=C/C(O)=C1/C(=O)CNC1=O)[C@H]2C [compound 3, tirandamycin D] |  |  |  |  |  |  |  | 1.4 s⁻¹
3 | CC(/C=C/C(O)=C1/C(=O)CNC1=O)=C\[C@@H](C)[C@H]1O[C@@]2(C)O[C@H](C(=O)[C@H]3O[C@]32C)[C@@H]1C [compound 4, tirandamycin A] |  |  |  |  |  |  |  | 0.00183 s⁻¹
